# Legend:
# [1] = cited from earlier work
# [2] = test system: I-FABP, flagellin, LBP, sCD14; type: in vivo, human; conditions: within each group
# How it was run: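 Participants with mild or moderate hepatic impairment and matched normal-function controls received a single-tablet 150 mg oral test compound, dosed over 14 days. I-FABP, flagellin, LBP and sCD14 were quantified by ELISA, following kit instructions, in plasma from Day 1 (predose), Day 7 and Day 14. Results were summarised by day as medians, IQR and change from baseline, using Wilcoxon tests.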
compound,measurement,setting,value
CCCCOCCOc1ccc(-c2ccc3c(c2)/C=C(/C(=O)Nc2ccc([S@@+]([O-])Cc4cncn4CCC)cc2)CCCN3CC(C)C)cc1 [cenicriviroc],time to reach steady-state plasma concentrations,[1]; healthy participants,8 to 10 days
same,plasma half-life,[1]; in humans,30 to 40 h
same,effect of administration with food on bioavailability,[1]; in vivo,increase
same,I-FABP change during treatment,[2],None of these markers changed significantly
same,LBP change during treatment,[2],None of these markers changed significantly
same,flagellin change during treatment,[2],None of these markers changed significantly
same,sCD14 change during treatment,[2],None of these markers changed significantly

# — paper PMC5351328 (Clinical and Translational Science, 2016)
